S100A4 MyoIIA: S100A4-myosin IIA interaction inhibition; P26447; S100A4/TAMRA-MyoIIA peptide fluorescence polarization; inhibition, % at 10.7 µM; actives 0.14% (n = 360,000);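 active = mean inhibition of at least 70% across replicates, with every replicate also reaching that level; inconclusive = mean inhibition reaches 70% but some replicates fall short; inactive = mean inhibition below 70%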
Target sequence (P26447 whole entry, looked up): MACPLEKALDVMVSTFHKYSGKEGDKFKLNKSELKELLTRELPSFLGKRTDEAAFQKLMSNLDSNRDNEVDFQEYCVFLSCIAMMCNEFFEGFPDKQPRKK
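Material: S100A4 monomer protein | Medium: HEPES pH 7.2 with CaCl2, KCl, NaCl, DTT, Triton | Reagent: Labelled myosin peptide probe, 5 nM | Doses: One dose per compound | Times: 5 min incubation before reading | Benchmarks: Neutral control DMSO, positive control TFP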
C2C12 statin: suppression of simvastatin myotoxicity. C2C12 myotubes + simvastatin, ATP luminescence, 48 h; scaled: DMSO 0, geranylgeraniol control 100. rescue of ATP level, % at 7.49 µM. actives 0.78% (n = 330,000). AID 602340;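 active = mean ATP rescue above about 67%, or every replicate alone reaching that limit, limit read from the data, passing the limit was not always enough; inconclusive = no clear call, values can overlap the other calls; inactive = mean under the limit and some replicate under it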;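 note: myotubes were challenged with 10 µM simvastatin during compound exposure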
SIRT5 block: inhibitors of human sirtuin-5 desuccinylase; inhibition, % at 15 µM; actives 1.1% (n = 330,000); Purified SirT5, succinyl-peptide AMC, trypsin-coupled fluorescence; in the data active = inhibition above about 15%; inconclusive = no clear call, values can overlap the other calls
Target sequence (Q9NXA8 whole entry, looked up): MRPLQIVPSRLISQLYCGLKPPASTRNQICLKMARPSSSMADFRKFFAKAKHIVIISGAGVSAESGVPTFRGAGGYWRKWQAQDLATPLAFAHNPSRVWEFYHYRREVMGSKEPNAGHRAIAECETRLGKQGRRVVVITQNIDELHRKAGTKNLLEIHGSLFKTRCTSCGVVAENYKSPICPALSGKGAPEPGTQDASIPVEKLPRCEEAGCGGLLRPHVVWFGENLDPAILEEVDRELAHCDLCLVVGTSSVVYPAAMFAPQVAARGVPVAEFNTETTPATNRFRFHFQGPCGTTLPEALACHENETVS
DENV2 CPE rescue: DENV2-induced cell death inhibition. DENV2-infected cells, cytopathic effect rescue, plate reader. CPE inhibition, % at 9.99 µM. actives 1.7% (n = 350,000); in the data active = CPE inhibition above about 20%, passing the limit was not always enough; inconclusive = no clear call, values can overlap the other calls; tested in BHK-21 cells;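 note: 0% = median of neutral control wells and 100% = median of positive control wells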
PGC1a acetyl inh: modulators of PGC1a acetylation | U2OS PGC1a acetylation, AlphaScreen anti-acetyl-lysine; with virally co-expressed GCN5 acetyltransferase | inhibition, % at 15.6 µM | actives 0.17% (n = 350,000) | AID 651687;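 active = every replicate shows inhibition of at least 40%; inconclusive = mean inhibition at least 40% but some replicate below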;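 note: 0% = neutral control wells and 100% = positive control wells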
The depositor's hits bear a star; u = inconclusive; x = no result given; ! = not active in a repeat. The list is not random: actives were taken first. Their share in the collection is about 2.9%.

SMILES	S100A4 MyoIIA	C2C12 statin	SIRT5 block	DENV2 CPE rescue	PGC1a acetyl inh
CO[C@@H]1CN(C)C(=O)c2cc(NC(=O)c3ccccc3)ccc2OC[C@@H](C)N(C(=O)CN(C)C)C[C@H]1C	x	3	x	x	-4
Cc1cc(C)c(NC(=O)CNC(=O)COC(=O)/C=C/c2cccs2)c(C)c1	84*	-6	0	3	0
CC1CCCC(NC(=O)COC(=O)c2ccccc2Sc2ccccc2C#N)C1C (stereo unspecified)	1	x	-1	57*	10
CC1=NCCN1S(=O)(=O)c1c(C(C)C)cc(C(C)C)cc1C(C)C	6	1	27*	x	-1
C[C@@H]1CCCCO[C@H](CN(C)C(=O)Nc2ccc(C(F)(F)F)cc2)[C@@H](C)CN([C@H](C)CO)C(=O)c2cc(NC(=O)C3CCCCC3)ccc2O1	7	-62	1	0	4
CC(=O)N1[C@@H]2c3cccc(=O)n3C[C@@H]2[C@@H](CO)[C@@H]1C(=O)N[C@H](C)c1ccccc1	-1	-11	2	1	x
C[C@@H]1CN([C@@H](C)CO)C(=O)c2c(c3ccccc3n2C)-c2ccccc2CO[C@@H]1CN(C)Cc1ccc2c(c1)OCO2	29	x	20*	-7	-22
C[C@H](CO)N1C[C@H](C)[C@@H](CN(C)Cc2ccc(Cl)c(Cl)c2)Oc2ccc(NC(=O)CCC(F)(F)F)cc2CC1=O	1	u	20*	-2	-12
Cc1ccc(S(=O)(=O)Nc2nc3ccccc3nc2Nc2cccc(S(=O)(=O)N3CCCC3)c2)cc1	-2	x	0	2	-8
CNC[C@@H]1Oc2c(NS(=O)(=O)c3ccc(F)cc3)cccc2C(=O)N([C@@H](C)CO)C[C@@H]1C	0	-11	0	-6	3
COc1ccc(CN2C[C@H](O)COC[C@@H]3O[C@H](CC(=O)NCc4ccncn4)CC[C@H]32)cc1	-7	0	4	u	6
NC(=O)[C@H]1[C@@H]2C(=O)O[C@@H](c3ccccc3)[C@@H](c3ccccc3)N2[C@@H](c2ccccc2OCCO)[C@]12C(=O)Nc1ccc(C#CC3(O)CCCCCC3)cc12	-3	x	16*	-5	-16
CNC[C@@H]1Oc2ccc(NC(=O)Nc3ccc(F)cc3)cc2CC(=O)N([C@H](C)CO)C[C@@H]1C	-1	2	-4	8	-6
C[C@@H]1CN([C@@H](C)CO)C(=O)Cc2cc(NC(=O)Nc3cccc4ccccc34)ccc2O[C@@H]1CN(C)S(C)(=O)=O	-5	3	-2	66*!	4
O=C(C[C@H]1C[C@@H]2c3cc(NS(=O)(=O)c4ccc(F)cc4)ccc3O[C@@H]2[C@@H](CO)O1)NCc1ccccc1	-30	1	4	8	2
COCC(=O)Nc1ccc2c(c1)C(=O)N(C)C[C@H](OC)[C@H](C)CN(C(=O)c1cccnc1)[C@@H](C)CO2	-12	-2	1	-3	-13
CN1C(=O)c2cc(NC(=O)c3ccc(F)cc3)ccc2OC[C@@H]2O[C@@H](CC(=O)O)CC[C@@H]21	-9	-4	1	-4	-7
Cc1ccc([C@@H]2CC=C(C(=O)O)[C@H](c3ccc(Br)cc3)N2S(=O)(=O)c2ccccc2C)cc1	54	3	5	28*	-10
C[C@H]1CN([C@@H](C)CO)C(=O)c2cc(N(C)C)ccc2O[C@@H]1CN(C)Cc1ccc(C(=O)Nc2ccccc2N)cc1	4	81*	-1	3	-22
O=C1COCCOCCOCC(=O)NCCN1	-4	3	1	8	8
C[C@H](CO)N1C[C@H](C)[C@@H](CN(C)S(=O)(=O)c2ccccc2)Oc2ccc(NC(=O)Nc3ccc(C(F)(F)F)cc3)cc2CC1=O	-12	x	19*	65*	1
C[C@H](CO)N1C[C@H](C)[C@H](CN(C)C(=O)c2ccc(F)cc2)Oc2cc(C3=CCCCC3)ccc2S1(=O)=O	4	-41	11	-12	17
C=CC(=O)N(CCC)C(c1ccccc1)c1ccccc1OC (stereo unspecified)	4	36	21*	-10	22
C[C@@H]1CCCCO[C@H](CN(C)C(=O)C2CCCCC2)[C@H](C)CN([C@H](C)CO)C(=O)c2cc(NS(=O)(=O)c3ccc(Cl)cc3)ccc2O1	-8	x	9	39*	-3
Cc1ccccc1S(=O)(=O)N1CC(=O)N2[C@H](CO)[C@@H](c3ccc(C#CCN(C)C)cc3)[C@@H]2C1	-4	x	-2	34*	-15
SMILES	S100A4 MyoIIA	C2C12 statin	SIRT5 block	DENV2 CPE rescue	PGC1a acetyl inh
C[C@@H]1CN([C@@H](C)CO)C(=O)c2cc(NS(=O)(=O)c3ccc(Cl)cc3)ccc2O[C@@H](C)CCCCO[C@H]1CN(C)CC1CC1	1	x	2	84*	5
COc1cccc2sc3cc(NCc4ccc(C)o4)ccc3c(=O)c12	u	4	x	56*	-7
COc1ccc(S(=O)(=O)N(C)C[C@@H]2Oc3c(NS(=O)(=O)c4ccc(C)cc4)cccc3C(=O)N([C@H](C)CO)C[C@H]2C)cc1	3	x	0	43*	-3
COc1cccc(CN(C)C[C@H]2OCc3ccccc3-c3ccccc3C(=O)N([C@@H](C)CO)C[C@H]2C)c1	4	2	8	-2	-21
COc1ccc(NC(=O)N[C@H]2CC[C@H](CCNC(=O)c3cc(Cl)cc(Cl)c3)O[C@H]2CO)cc1	-34	-5	0	3	2
OC[C@H]1CC[C@@H]2O[C@H](CCc3ccc(C#Cc4ccccc4)cc3)[C@@H](n3cc(-c4ccccc4)nn3)C[C@@H]2O1	-5	x	-2	7	x
O=C(c1cccnc1)N1CC2(C1)[C@@H](c1ccccc1)[C@@H](CO)N2C(=O)CC1CC1	1	x	-2	30*	7
CC(C)NC(=O)N(C)C[C@H]1Oc2c(NC(=O)C3CC3)cccc2C(=O)N([C@@H](C)CO)C[C@@H]1C	4	-15	x	u	5
CCC(=O)N1[C@H](C(=O)N[C@@H](C)c2ccccc2)[C@@H](CO)[C@@H]2Cn3c(cccc3=O)[C@@H]21	-3	x	1	0	1
CC(C)Cn1c(N)c(C(=O)COC(=O)c2cc(-c3ccccc3)nc3ccccc23)c(=O)n(C)c1=O	19	-5	x	30*	-27
CN1c2ccc(-c3ccccc3)cc2[C@@H]2[C@@H](CCN2C(=O)Cc2ccccn2)[C@@H]1CO	5	40	0	22*	-1
Cc1noc(C)c1NC(=O)N(C)C[C@@H]1OCCCC[C@H](C)Oc2ccc(NS(C)(=O)=O)cc2C(=O)N([C@@H](C)CO)C[C@@H]1C	x	x	x	-1	0
Cc1ccc(C2NC(=O)c3[nH]nc(-c4ccccc4)c32)cc1 (stereo unspecified)	-3	x	-6	-13	x
COc1ccccc1-c1cccc(-c2nc(C(=O)N3CCOCC3)cc3c2[C@@H](CCO)N([S@](=O)C(C)(C)C)C3)c1	-40	9	-1	5	-17
COc1ccccc1Cc1c(-c2ccc(Cl)cc2)nc2ccc(C)cn12	-6	x	-1	7	x

Screens: PubChem, Broad Institute
